SR-BI uptake up = enhances SR-BI lipid uptake from DiI-HDL. CHO ldlA[mSR-BI] cells, DiI-HDL uptake fluorescence, 3 h; 100 = double the neutral-control signal. activation, % at 12.5 µM. hit rate 0.096% among 320,000. AID 504775;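 active = mean replicate activation of at least 60% and every replicate at or above 60%; inconclusive = mean or all-replicate condition met, but not both; inactive = mean below 60% and not all replicates reaching 60%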;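 note: 0% = median plate neutral-control signal and 100% = twice that signal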
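Material – SR-BI-overexpressing, LDLR-lacking CHO cells · Medium – BSA-supplemented, HEPES-buffered Ham's F12, pH 7.4 · Doses – single concentration · Times – compound with DiI-HDL co-incubation, 3 h at 37 °C · Measured by – bottom-read fluorescence, 550/595 nm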
Hep lipid drop = hepatic lipid droplet formation modulation | AML12 mouse hepatocytes, oleate lipid droplets, BODIPY imaging | hit rate 0.4% among 240,000 | inhibition, % at 6.5 µM;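 active = lipid droplet intensity inhibited by at least 50%, with more than 500 cells counted; inconclusive = wells with under 300 cells, treated as cytotoxic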
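Test system: AML12 hepatocytes (mouse); reagent: oleate loading, 100 µM; dosing: one dose, 6.5 µM compound; incubation: overnight exposure; signal: fluorescence imaging, 20x objective, two fields per well; read-out basis: % inhibition of corrected integrated BODIPY droplet signal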
CR mimetic SO = yeast age-related superoxide inhibition as caloric restriction mimetic; hit rate 0.18% among 330,000; S. cerevisiae aged cells, superoxide DHE fluorescence; hits give low values; superoxide response (% of plate mean), % at 10 µM;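 active = superoxide response under a set limit, about three screen SD below normal, cut at about 65% in these data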;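 note: yeast aged for seven days with compound at 30 °C before DHE staining; 100% = average MFI of all compound-treated wells on the plate with controls excluded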
SR-BI HDL uptake = blocks mouse SR-BI lipid uptake from DiI-HDL. hit rate 0.96% among 320,000. inhibition, % at 12.5 µM. ldlA[mSR-BI] CHO cells, DiI-HDL uptake fluorescence, 3 h;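 active = mean replicate inhibition of at least 70% and a set share of replicates each scoring 70 or more; inconclusive = meets just one of the two criteria; inactive = fails both criteria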;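 note: 0% = median of neutral control wells and 100% = median of positive control wells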
AHR act = activates the human aryl hydrocarbon receptor | P35869 | AHR-responsive luciferase reporter cells, luminescence | activation, % at 5 µM | hit rate 2.5% among 320,000; in the data active = activation above about 47%;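 note: 0% = vehicle wells and 100% = reference agonist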
Target sequence (P35869 whole entry, looked up): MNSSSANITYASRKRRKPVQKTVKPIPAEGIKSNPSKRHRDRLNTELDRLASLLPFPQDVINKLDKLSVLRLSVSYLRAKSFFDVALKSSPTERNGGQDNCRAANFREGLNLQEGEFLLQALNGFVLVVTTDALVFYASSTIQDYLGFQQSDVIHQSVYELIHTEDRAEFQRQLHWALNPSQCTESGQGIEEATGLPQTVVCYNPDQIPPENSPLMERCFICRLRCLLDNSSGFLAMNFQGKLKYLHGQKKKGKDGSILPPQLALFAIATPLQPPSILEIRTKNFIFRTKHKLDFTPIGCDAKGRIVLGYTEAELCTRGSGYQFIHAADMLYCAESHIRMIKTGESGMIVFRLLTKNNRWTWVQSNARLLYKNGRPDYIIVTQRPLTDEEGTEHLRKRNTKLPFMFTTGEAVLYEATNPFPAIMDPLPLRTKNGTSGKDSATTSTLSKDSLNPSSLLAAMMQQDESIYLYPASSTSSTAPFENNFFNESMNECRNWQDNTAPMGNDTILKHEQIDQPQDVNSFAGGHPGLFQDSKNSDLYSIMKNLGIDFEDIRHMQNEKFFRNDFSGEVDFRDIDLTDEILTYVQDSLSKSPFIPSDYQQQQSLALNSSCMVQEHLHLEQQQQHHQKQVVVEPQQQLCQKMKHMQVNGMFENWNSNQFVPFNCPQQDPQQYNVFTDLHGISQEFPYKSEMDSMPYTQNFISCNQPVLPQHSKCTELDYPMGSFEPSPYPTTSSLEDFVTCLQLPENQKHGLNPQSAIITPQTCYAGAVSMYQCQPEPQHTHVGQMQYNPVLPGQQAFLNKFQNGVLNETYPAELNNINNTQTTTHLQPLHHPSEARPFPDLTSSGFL
SMARCA2 act = increases SMARCA2 function in MMTV reporter cells; MG213 cells, MMTV-luciferase reporter, dexamethasone, overnight; activation, % at 9.1 µM; hit rate 1% among 370,000; in the data active = activation above about 7.8%;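 note: 0% = vehicle wells and 100% = reference activator wells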
AHR act confirm = confirmation of human aryl hydrocarbon receptor activators | shares compounds with AHR act | human cells, AHR-responsive luciferase reporter, luminescence | activation, % at 9 µM | hit rate 87% among 2,300; in the data active = activation above about 49%;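 note: HepG2 hepatoma cells carrying a DRE-driven firefly luciferase reporter; 0% = vehicle wells and 100% = reference agonist wells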
PXR counter = counter-screen for AHR activators: human PXR activators | shares compounds with AHR act | cell-based PXR reporter, luciferase luminescence | hit rate 88% among 2,300 | activation, % at 11.6 µM | AID 434939; in the data active = activation above about 11%;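 note: human hepatoma DPX-2 cells expressing full-length human PXR; 0% = DMSO and 100% = reference agonist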
An asterisk follows results filed as active; ? = inconclusive; . = no result shown. Only some compounds are listed: those with a hit (about 4.3% of all), similar ones and a draw of the others.

SMILES	SR-BI uptake up	Hep lipid drop	CR mimetic SO	SR-BI HDL uptake	AHR act	SMARCA2 act	AHR act confirm	PXR counter
Cc1ccc(N=Nc2c(O)n(CN3CCOCC3)c3ccccc23)cc1	-16	.	110	16	41	.	.	.
Cc1ccc(N(CC(=O)NC2CCCCC2)C(=O)Cn2nnc(-c3ccc(C)o3)n2)cc1	28	-20	107	-28	1	-5	.	.
Cc1cc(C)nc(N/N=C/C2=C(N3CCOCC3)C(=C\c3ccc(Cl)cc3)/CC2)n1	-74	19	94	74*	90*	-3	126*	12*
O=C(NN=Cc1ccccc1C(F)(F)F)c1cc(-c2ccc(Cl)cc2)n[nH]1	.	.	.	.	.	-5	.	.
Cc1ccc(N/N=C(\C#N)C(=N)N2CCOCC2)cc1	-9	22	98	9	123*	4	115*	16*
COc1ccccc1Nc1nc2ccccc2[nH]1	-11	.	99	11	119*	5	63*	35*
COc1cc2c(cc1NC(=O)Nc1ccc(C)cc1)oc1ccccc12	-56	-4	95	56	87*	-2	98*	.
Nc1c(C(=O)N/N=C/c2ccccc2)cnn1-c1ccccc1	-30	-2	99	30	8	6	.	.
CC/C(=N/Nc1ccc(Cl)cc1)c1cnnc(SC)n1	-20	-4	109	20	98*	0	94*	12*
Nc1ccc(C(=O)OCc2nc3ccccc3s2)cc1	-6	-20	98	6	4	7	.	.
c1csc(CCNc2ncnc3sc4c(c23)CCC4)c1	-28	.	98	28	34	-4	.	.
O=C(OCc1cc(=O)n2ccsc2n1)c1ccccc1NCCO	.	.	95	.	79*	2	79*	5
O=C(NNC(=S)Nc1cccc(Cl)c1)c1ccccc1OC(F)F	-13	-4	103	13	85*	-1	126*	27*
Cc1ccc(-c2csc(=Nc3cccnc3)n2CCCn2ccnc2)cc1C	-29	-12	93	29	31	-7	.	.
COC(=O)[C@]12C[C@H](CC(=O)NCc3cccc(C(F)(F)F)c3)C(=O)N(Cc3ccco3)C1=C[C@H](C1CCCC1)O[C@@H]2C	.	.	.	.	.	-3	.	.
O=C(N/N=C/c1ccsc1)c1c[nH]c2ccccc12	-1	12	86	1	128*	2	115*	22*
Cc1nc(N)sc1C(=O)Nc1ccccc1	-19	.	93	19	105*	-1	46	23*
CN1C(=O)/C(=C/c2ccccc2OCc2cccc(F)c2)NC1=S	-12	-4	95	12	97*	0	74*	35*
COc1cccc(-c2cnc3c(NC=O)cc(-c4ccc(OC)cc4OC)cn23)c1	.	.	.	.	.	3	.	.
C/C(=N\NC(=S)Nc1ccc(F)cc1)c1ccc2c(c1)OCCO2	-3	4	117	3	137*	2	84*	14*
Cn1c(NC(=O)c2ccco2)c(-c2ccccc2)c(=O)c2ccccc21	13	.	105	-13	1	-2	.	.
O=C(O)c1ccc(C=Nn2c(-c3ccc(F)cc3)n[nH]c2=S)cc1	.	.	.	.	.	-3	.	.
CC1S/C(=C(\C#N)C(N)=O)N(c2ccc(F)cc2)C1=O (stereo unspecified)	21	.	99	-21	97*	2	122*	15*
C[C@@H]1NC(=O)/C(=C\c2ccccc2Br)NC1=O	24	.	99	-24	2	-1	.	.
CCOC(=O)N/N=C/c1cn(CCCOc2ccccc2)c2ccccc12	-62	-11	96	62	105*	-3	85*	34*
SMILES	SR-BI uptake up	Hep lipid drop	CR mimetic SO	SR-BI HDL uptake	AHR act	SMARCA2 act	AHR act confirm	PXR counter
CCC(=O)N(CCc1ccccc1)Cc1cc2cc3c(cc2[nH]c1=O)OCO3	13	.	98	-13	92*	-3	93*	54*
COC(=O)[C@]12C[C@H](CC(=O)N3CCCC3)C(=O)N(Cc3ccc(Cl)cc3Cl)C1=C[C@H](COCc1ccccc1)O[C@@H]2C	.	.	.	.	.	-3	.	.
COc1ccc(-n2c(SCc3nc4ccccc4[nH]3)nc3ccccc3c2=O)cc1	.	.	.	.	.	-5	.	.
C/C=C/C(=O)OCC(=O)Nc1cc(-c2cc(C)c(C)cc2C)nn1-c1ccccc1	-4	16	105	4	105*	-3	90*	85*
c1ccc(Nc2nc(-c3cccs3)cs2)nc1	8	16	102	-8	117*	2	155*	23*
Cn1c(-c2ccc(Cl)cc2)ccc(C#N)c1=O	-11	17	100	11	100*	2	104*	14*
N/C(=N\c1nc2ccccc2o1)NC(=O)c1ccccc1Br	-33	-42	97	33	95*	0	43	28*
Cc1ccc(C(=O)N/N=C/c2ccc3c(c2)OCO3)o1	18	-14	104	-18	142*	6	98*	21*
COc1ccc2nc(Cl)cc(Cl)c2c1	-19	3	74	19	-5	-2	.	.
Cc1ccc2c(c1)c1c3n2CCN(C(=O)CCl)C3CCC1 (stereo unspecified)	2	-1	97	-2	113*	-5	98*	17*
Cc1ccc2nc(-c3cccc(NC(=O)c4ccco4)c3)[nH]c2c1	-4	19	87	4	91*	3	92*	16*
Cc1nn(C)c(C(=O)Nc2ccc(Br)cc2F)c1Br	-28	4	98	28	88*	.	110*	12*
COc1ccc(S[C@]2(C(=O)N(C)C)CC(=O)N(S(=O)(=O)c3ccc(F)cc3)[C@@H]2c2ccc(OC)cc2)cc1	.	.	.	.	.	-4	.	.
Cc1cccc(C)c1OCCCn1ccnc1	11	-2	102	-11	136*	-1	36	16*
O=C(Nc1ccc(F)cc1F)c1csc(-c2cccs2)n1	-1	2	95	1	29	7	.	.
Cc1cccc2c(N)c3c(nc12)CCCC3 (tested in a mixture with another compound)	3	-23	.	-3	.	3	.	.
O=C(Nc1ccc(Cl)cc1)Nc1ccon1	13	-2	109	-13	97*	0	76*	14*
COc1ccc(OC)c2c1C(=O)C(Cl)=C(Cl)C2=O	-31	10	132	31	137*	-9	-4	-7
Cc1ccsc1/C=N/NC(=O)c1ccc(Cn2cc(Br)cn2)o1	3	.	95	-3	37	-1	.	.
COc1ccc(C)cc1Nc1n[n+](-c2ccccc2)c(-c2ccc(OC)c(OC)c2OC)s1	-37	.	96	37	12	1	.	.
COC(=O)CC#C[C@H](C)[C@@H](NS(=O)(=O)c1ccc([N+](=O)[O-])cc1)C(C)(C)C	.	.	.	.	.	-5	.	.
Cc1ccc(NC(=O)c2cc([N+](=O)[O-])ccc2N2CCOCC2)cc1S(=O)(=O)N(C)C	.	2	102	.	-2	-3	.	.

Screens (PubChem BioAssay)
